Results as given in paper PMC4132832 (Biochemical pharmacology, 2013).
Counter-ions that a name gives are not always drawn.

Each compound was assayed against Kir6.1/SUR2B channel (Rattus norvegicus, UniProt Q63664) (assay: whole-cell voltage clamp, HEK293).
Type: cell-based
Procedure, shortened: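 Rat Kir6.1 and SUR2B co-expressed in HEK293 with GFP marker, whole-cell patched at room temperature, holding 0 mV, 600-ms steps to -80 mV, symmetric 145 mM K+. Bath: K-gluconate/KCl, EGTA, glucose, HEPES pH 7.4. Pipette adds 1 mM K2ATP, 0.5 mM NaADP and 1 mM MgCl2. Plateau current normalized to the pinacidil/glibenclamide window. IC50 from Hill fit.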

Sequence of Kir6.1/SUR2B channel (Q63664 whole entry): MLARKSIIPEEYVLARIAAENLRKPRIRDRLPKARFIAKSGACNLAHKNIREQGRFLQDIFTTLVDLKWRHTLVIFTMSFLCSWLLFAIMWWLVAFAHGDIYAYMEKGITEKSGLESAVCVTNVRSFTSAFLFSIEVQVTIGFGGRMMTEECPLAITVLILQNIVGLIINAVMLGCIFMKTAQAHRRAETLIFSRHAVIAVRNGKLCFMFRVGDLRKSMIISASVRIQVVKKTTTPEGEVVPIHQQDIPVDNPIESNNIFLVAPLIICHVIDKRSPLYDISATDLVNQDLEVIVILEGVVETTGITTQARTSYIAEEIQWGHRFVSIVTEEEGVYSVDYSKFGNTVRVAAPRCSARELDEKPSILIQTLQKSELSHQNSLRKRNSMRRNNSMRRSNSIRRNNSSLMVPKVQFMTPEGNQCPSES
Sequence of Kir6.1/SUR2B channel (P70170 whole entry partner): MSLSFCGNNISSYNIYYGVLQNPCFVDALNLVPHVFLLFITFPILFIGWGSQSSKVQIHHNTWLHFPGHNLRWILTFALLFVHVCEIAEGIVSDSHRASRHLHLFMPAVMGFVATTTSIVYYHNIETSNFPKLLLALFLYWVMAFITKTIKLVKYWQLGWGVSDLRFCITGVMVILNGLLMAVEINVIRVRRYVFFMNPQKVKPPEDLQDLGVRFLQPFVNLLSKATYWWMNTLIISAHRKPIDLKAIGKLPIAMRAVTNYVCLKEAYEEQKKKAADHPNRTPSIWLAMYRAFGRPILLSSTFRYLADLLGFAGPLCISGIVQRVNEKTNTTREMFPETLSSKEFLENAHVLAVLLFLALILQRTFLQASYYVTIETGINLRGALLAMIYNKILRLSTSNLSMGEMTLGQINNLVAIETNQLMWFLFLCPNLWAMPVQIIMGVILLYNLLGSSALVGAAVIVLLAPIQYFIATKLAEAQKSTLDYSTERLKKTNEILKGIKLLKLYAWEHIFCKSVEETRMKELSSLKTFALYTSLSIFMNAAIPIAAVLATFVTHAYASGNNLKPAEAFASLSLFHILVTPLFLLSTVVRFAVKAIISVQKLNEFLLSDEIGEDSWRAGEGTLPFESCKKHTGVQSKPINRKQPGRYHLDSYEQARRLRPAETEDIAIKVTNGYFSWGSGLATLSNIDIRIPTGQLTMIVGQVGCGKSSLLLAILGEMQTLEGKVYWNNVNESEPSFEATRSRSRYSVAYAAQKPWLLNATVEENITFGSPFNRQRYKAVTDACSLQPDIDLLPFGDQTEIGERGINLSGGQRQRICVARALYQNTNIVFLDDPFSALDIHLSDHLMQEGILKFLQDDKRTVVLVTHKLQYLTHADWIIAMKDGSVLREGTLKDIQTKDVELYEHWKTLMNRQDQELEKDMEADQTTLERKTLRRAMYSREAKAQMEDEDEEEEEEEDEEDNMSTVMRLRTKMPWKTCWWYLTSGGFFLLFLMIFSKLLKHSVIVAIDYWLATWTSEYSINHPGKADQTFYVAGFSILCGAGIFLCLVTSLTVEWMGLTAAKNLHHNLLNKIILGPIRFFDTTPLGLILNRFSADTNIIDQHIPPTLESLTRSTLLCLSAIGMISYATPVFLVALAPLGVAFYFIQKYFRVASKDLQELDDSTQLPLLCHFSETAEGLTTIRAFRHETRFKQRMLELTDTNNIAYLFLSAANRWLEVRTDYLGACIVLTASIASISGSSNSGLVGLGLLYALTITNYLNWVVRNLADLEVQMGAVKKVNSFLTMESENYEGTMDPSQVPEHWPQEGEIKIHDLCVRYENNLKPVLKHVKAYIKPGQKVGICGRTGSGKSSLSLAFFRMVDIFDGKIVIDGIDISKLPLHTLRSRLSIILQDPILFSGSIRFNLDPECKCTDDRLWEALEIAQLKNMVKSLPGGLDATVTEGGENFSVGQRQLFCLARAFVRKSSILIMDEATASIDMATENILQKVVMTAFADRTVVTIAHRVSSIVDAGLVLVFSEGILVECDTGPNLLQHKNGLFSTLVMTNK

| Structure (SMILES) | IC50 [µM] |
| --- | --- |
| Cc1oc(-c2ccccc2)nc1CCC(=O)c1ccc(CC2SC(=O)NC2=O)cc1 (stereo not drawn) [Darglitazone, 5-[[4-[3-(5-methyl-2-phenyl-1,3-oxazol-4-yl)propanoyl]phenyl]methyl]-1,3-thiazolidine-2,4-dione] | 25 |
| CC(C)OC(=O)C(C)(C)Oc1ccc(C(=O)c2ccc(Cl)cc2)cc1 [Fenofibrate, propan-2-yl 2-[4-(4-chlorobenzoyl)phenoxy]-2-methylpropanoate] | 80 |
| O=C1NC(=O)C(Cc2ccc3c(c2)CC[C@H](Cc2ccccc2)O3)S1 (stereo partly drawn) [Englitazone, 5-[(2-benzyl-3,4-dihydro-2H-chromen-6-yl)methyl]-1,3-thiazolidine-2,4-dione] | 7 |
| Cc1c(C)c2c(c(C)c1O)CCC(C)(COc1ccc(CC3SC(=O)NC3=O)cc1)O2 (stereo not drawn) [Troglitazone, 5-[[4-[(6-hydroxy-2,5,7,8-tetramethyl-3,4-dihydrochromen-2-yl)methoxy]phenyl]methyl]-1,3-thiazolidine-2,4-dione] | 100 |
| Cc1ccc(C)c(OCCCC(C)(C)C(=O)O)c1 [Gemfibrozil, 5-(2,5-dimethylphenoxy)-2,2-dimethylpentanoic acid] | 290 |
| CCc1ccc(C(=O)COc2ccc(CC3SC(=O)NC3=O)cc2)nc1 (stereo not drawn) [Cay10415, 5-[[4-[2-(5-ethylpyridin-2-yl)-2-oxoethoxy]phenyl]methyl]-1,3-thiazolidine-2,4-dione] | 15 |
| CC1(COc2ccc(CC3SC(=O)NC3=O)cc2)CCCCC1 (stereo not drawn) [Ciglitazone, 5-[[4-[(1-methylcyclohexyl)methoxy]phenyl]methyl]-1,3-thiazolidine-2,4-dione] | 120 |
| CCc1ccc(CCOc2ccc(CC3SC(=O)NC3=O)cc2)nc1 (stereo not drawn) [Pioglitazone, 5-[[4-[2-(5-ethylpyridin-2-yl)ethoxy]phenyl]methyl]-1,3-thiazolidine-2,4-dione] | 95 |
| CCOc1ccc(C=C2SC(=O)N(CCN)C2=O)cc1 [A6355, 3-(2-aminoethyl)-5-[(4-ethoxyphenyl)methylidene]-1,3-thiazolidine-2,4-dione hydrochloride] | 8 |
| CN(CCOc1ccc(CC2SC(=O)NC2=O)cc1)c1ccccn1 (stereo not drawn) [Rosiglitazone, 5-[[4-[2-[methyl(pyridin-2-yl)amino]ethoxy]phenyl]methyl]-1,3-thiazolidine-2,4-dione] | 12 |
| Cc1cc(SCc2sc(-c3ccc(C(F)(F)F)c(F)c3)nc2C)ccc1OCC(=O)O [GW0742, 2-[4-[[2-[3-fluoro-4-(trifluoromethyl)phenyl]-4-methyl-1,3-thiazol-5-yl]methylsulfanyl]-2-methylphenoxy]acetic acid] | 80 |

Other lines, results leading:

| IC50 [µM] | Structure (SMILES) |
| --- | --- |
| 120 | Cc1cc(SCc2sc(-c3ccc(C(F)(F)F)cc3)nc2C)ccc1OCC(=O)O [GW501516, 2-[2-methyl-4-[[4-methyl-2-[4-(trifluoromethyl)phenyl]-1,3-thiazol-5-yl]methylsulfanyl]phenoxy]acetic acid] |
| 60 | O=C1NC(=O)/C(=C/c2ccc3nccnc3c2)S1 [AS605240, (5Z)-5-(quinoxalin-6-ylmethylidene)-1,3-thiazolidine-2,4-dione] |
| > 100 | O=C1NC(=O)C(Cc2ccc(O)cc2)S1 (stereo not drawn) [CDS005865, 5-(4-hydroxybenzyl)-2,4-thiazolidinedione] |
| 4 | O=C1NC(=O)/C(=C/c2ccc(-c3ccc(F)cc3O)o2)S1 [AS-252424, (5Z)-5-[[5-(4-fluoro-2-hydroxyphenyl)furan-2-yl]methylidene]-1,3-thiazolidine-2,4-dione] |
